The record followed here is ChEMBL document CHEMBL4321823, “Benzyl Phenylsemicarbazides: A Chemistry-Driven Approach Leading to G Protein-Biased Dopamine D4 Receptor Agonists with High Subtype Selectivity” (J Med Chem, 2019).

One assay concerns the target D(2) dopamine receptor (Homo sapiens, UniProt P14416). The assay can be described thus: Displacement of [3H] Spiperone from human D2S receptor expressed in CHO cells by competitive radioligand binding assay. Type of assay: cell-based. A general note: Loss of bound radioactivity is the signal in a displacement assay; it reports binding, not function.
The target in a further assay is D(3) dopamine receptor (Homo sapiens, UniProt P35462). The assay can be described thus: Displacement of [3H] Spiperone from human D3 receptor expressed in CHO cells by competitive radioligand binding assay. The assay is classed as cell-based.
D(3) dopamine receptor, sequence (P35462 whole entry): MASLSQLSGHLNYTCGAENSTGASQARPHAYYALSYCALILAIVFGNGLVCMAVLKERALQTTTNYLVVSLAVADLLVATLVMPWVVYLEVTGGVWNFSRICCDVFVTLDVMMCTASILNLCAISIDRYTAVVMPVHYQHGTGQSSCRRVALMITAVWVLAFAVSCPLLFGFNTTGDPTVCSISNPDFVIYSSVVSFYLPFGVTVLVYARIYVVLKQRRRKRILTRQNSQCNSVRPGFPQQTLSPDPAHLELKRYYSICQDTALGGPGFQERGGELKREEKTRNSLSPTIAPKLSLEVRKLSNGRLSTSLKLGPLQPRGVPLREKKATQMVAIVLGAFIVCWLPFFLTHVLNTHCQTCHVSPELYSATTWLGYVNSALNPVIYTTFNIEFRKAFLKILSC
Assay [1] addresses T1, D(4) dopamine receptor (Homo sapiens, UniProt P21917).
T1 sequence (P21917 whole entry): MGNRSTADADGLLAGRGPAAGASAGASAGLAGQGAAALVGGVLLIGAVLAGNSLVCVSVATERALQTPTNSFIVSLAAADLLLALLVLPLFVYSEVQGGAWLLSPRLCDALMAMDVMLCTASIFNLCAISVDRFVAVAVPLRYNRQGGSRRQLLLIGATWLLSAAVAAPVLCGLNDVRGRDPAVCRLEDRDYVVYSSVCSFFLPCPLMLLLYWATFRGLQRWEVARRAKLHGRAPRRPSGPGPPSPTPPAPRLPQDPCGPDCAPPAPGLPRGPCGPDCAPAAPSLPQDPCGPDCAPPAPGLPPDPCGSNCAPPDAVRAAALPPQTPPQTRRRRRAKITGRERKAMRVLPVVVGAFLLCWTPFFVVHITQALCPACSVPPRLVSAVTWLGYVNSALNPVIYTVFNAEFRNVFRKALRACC
The assay can be described thus: Displacement of [3H] Spiperone from human D4.4 receptor expressed in CHO cells by competitive radioligand binding assay. The assay is classed as cell-based.

Assay [2] is filed under the species Homo sapiens. Put plainly: Selectivity index, ratio of Ki for displacement of [3H] Spiperone from human D2L receptor expressed in CHO cells to Ki for displacement of [3H] Spiperone from human D4.4 receptor expressed in CHO cells. The assay is classed as cell-based. Put shortly:
(§1)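 Competition binding against [3H]spiperone on membranes of CHO cells stably expressing cloned human D2L, D2S, D3 or D4.4 receptors. Ki from monophasic curve fits; mean ± SEM of three to seven experiments, each in triplicate. Selectivity calculated as Ki(D2L, D2S or D3) divided by Ki(D4.4).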

For assay [3], the species on record is Homo sapiens. Put plainly: Selectivity index, ratio of Ki for displacement of [3H] Spiperone from human D2S receptor expressed in CHO cells to Ki for displacement of [3H] Spiperone from human D4.4 receptor expressed in CHO cells. Type of assay: cell-based. Put shortly:
as §1

The species named for assay [4] is Homo sapiens. Put plainly: Selectivity index, ratio of Ki for displacement of [3H] Spiperone from human D3 receptor expressed in CHO cells to Ki for displacement of [3H] Spiperone from human D4.4 receptor expressed in CHO cells. Type of assay: cell-based. The essentials: as §1
In another assay the target is D(1A) dopamine receptor (Homo sapiens, UniProt P21728). Put plainly: Displacement of [3H] SCH23390 from D1 receptor (unknown origin).
D(1A) dopamine receptor, sequence (P21728 whole entry): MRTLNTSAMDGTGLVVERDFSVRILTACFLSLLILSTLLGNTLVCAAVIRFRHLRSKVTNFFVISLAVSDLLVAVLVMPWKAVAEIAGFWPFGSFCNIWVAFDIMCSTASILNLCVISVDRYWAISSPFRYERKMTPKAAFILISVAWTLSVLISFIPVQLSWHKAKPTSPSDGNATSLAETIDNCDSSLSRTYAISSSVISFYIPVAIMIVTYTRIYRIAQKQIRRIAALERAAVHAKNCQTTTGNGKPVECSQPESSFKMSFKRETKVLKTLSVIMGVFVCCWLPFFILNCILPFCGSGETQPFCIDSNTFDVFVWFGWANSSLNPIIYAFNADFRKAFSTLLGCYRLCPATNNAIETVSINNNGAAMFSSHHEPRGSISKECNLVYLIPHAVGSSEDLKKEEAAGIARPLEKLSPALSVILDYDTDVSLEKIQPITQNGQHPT
The next assay addresses D(1B) dopamine receptor (Homo sapiens, UniProt P21918). The assay can be described thus: Displacement of [3H] SCH23390 from D5 receptor (unknown origin).
Assay [5] concerns the target T2, Alpha-1A adrenergic receptor (Homo sapiens, UniProt P35348).
T2 sequence (P35348 whole entry): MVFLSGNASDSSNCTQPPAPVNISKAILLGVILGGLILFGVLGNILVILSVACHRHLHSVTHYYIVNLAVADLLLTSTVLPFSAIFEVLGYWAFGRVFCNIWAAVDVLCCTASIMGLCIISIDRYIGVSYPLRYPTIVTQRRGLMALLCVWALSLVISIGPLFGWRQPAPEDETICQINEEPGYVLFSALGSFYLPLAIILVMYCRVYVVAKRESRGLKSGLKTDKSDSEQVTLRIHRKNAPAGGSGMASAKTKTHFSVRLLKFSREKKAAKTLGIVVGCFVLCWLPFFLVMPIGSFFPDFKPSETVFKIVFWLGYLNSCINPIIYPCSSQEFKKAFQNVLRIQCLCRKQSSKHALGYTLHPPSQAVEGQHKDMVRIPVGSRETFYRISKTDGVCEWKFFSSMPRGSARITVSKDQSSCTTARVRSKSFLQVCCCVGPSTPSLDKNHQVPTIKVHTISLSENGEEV
Put plainly: Displacement of [3H] prazosin from alpha1A adrenergic receptor (unknown origin).

The target in assay [6] is Beta-1 adrenergic receptor (Homo sapiens, UniProt P08588). Put plainly: Displacement of [3H] CGP12177 from beta1 adrenergic receptor (unknown origin).
Beta-1 adrenergic receptor, sequence (P08588 whole entry): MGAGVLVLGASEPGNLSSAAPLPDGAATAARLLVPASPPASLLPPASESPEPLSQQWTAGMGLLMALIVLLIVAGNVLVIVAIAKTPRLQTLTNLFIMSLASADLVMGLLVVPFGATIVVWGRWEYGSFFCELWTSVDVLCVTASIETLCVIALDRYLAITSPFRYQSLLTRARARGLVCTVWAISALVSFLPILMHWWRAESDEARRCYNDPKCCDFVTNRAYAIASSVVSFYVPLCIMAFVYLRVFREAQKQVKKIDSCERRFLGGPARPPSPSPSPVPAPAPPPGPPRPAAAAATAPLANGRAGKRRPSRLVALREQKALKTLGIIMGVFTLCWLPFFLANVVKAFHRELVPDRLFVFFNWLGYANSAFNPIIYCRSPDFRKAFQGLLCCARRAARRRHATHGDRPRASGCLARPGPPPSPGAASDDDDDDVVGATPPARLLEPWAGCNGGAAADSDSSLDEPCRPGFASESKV
The target in assay [7] is Beta-2 adrenergic receptor (Homo sapiens, UniProt P07550). Put plainly: Displacement of [3H] CGP12177 from beta2 adrenergic receptor (unknown origin).
Beta-2 adrenergic receptor, sequence (P07550 whole entry): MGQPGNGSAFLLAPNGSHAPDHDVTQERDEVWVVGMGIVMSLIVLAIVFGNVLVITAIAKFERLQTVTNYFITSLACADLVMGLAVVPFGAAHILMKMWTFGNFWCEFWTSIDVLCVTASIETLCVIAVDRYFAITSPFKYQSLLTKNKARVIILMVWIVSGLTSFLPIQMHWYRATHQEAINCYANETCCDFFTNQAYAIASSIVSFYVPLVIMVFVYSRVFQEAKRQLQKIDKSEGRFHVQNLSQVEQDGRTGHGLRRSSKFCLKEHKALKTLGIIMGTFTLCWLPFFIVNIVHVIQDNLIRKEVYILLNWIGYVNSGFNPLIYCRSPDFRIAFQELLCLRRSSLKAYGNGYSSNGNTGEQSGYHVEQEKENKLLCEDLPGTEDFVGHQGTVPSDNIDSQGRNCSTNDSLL
The target in assay [8] is Delta-type opioid receptor (Homo sapiens, UniProt P41143). The assay can be described thus: Displacement of [3H] diprenorphine from delta opioid receptor (unknown origin).
Delta-type opioid receptor, sequence (P41143 whole entry): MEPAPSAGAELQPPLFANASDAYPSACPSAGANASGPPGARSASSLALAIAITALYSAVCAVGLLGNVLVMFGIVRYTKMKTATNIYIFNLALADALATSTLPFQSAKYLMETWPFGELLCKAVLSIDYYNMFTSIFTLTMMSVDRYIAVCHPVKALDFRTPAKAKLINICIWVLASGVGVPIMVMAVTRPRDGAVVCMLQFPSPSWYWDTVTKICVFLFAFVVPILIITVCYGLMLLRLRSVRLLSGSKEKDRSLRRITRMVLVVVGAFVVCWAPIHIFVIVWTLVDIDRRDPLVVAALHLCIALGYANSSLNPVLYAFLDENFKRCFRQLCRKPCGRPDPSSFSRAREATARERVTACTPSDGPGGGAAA
For assay [9], the target named is Kappa-type opioid receptor (Homo sapiens, UniProt P41145). The assay can be described thus: Displacement of [3H] diprenorphine from kappa opioid receptor (unknown origin). The essentials:
(§2)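 Radioligand competition binding; Ki given as mean ± SD from two individual experiments, each run in triplicate.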

A further assay deals with Mu-type opioid receptor (Homo sapiens, UniProt P35372). Put plainly: Displacement of [3H] diprenorphine from mu opioid receptor (unknown origin). Put shortly: as §2
Mu-type opioid receptor, sequence (P35372 whole entry): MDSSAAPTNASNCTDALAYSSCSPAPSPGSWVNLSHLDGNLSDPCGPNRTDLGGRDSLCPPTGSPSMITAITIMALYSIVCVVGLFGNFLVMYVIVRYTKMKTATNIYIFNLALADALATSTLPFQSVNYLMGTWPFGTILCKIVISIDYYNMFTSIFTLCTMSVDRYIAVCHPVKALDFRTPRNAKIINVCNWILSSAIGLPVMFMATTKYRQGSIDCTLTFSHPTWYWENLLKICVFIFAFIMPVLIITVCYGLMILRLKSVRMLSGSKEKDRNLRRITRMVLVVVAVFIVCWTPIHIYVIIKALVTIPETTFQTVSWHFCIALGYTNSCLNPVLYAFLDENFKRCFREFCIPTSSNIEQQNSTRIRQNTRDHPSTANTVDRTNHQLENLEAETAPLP
Assay [10] concerns the target T3, Muscarinic acetylcholine receptor M1 (Homo sapiens, UniProt P11229).
T3 sequence (P11229 whole entry): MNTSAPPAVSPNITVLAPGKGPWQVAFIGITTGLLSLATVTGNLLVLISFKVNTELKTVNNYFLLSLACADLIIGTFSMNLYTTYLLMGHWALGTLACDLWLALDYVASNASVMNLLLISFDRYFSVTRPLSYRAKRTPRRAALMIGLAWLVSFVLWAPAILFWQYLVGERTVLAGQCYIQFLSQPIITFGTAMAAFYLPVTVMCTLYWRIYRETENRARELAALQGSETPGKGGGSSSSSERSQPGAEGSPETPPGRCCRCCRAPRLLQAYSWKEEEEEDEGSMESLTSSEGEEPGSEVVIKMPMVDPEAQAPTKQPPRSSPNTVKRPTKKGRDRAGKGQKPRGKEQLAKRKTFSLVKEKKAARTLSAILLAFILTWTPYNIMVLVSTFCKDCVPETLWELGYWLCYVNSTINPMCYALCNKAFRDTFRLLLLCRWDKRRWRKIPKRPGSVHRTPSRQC
Put plainly: Displacement of [3H] NMS from muscarinic M1 receptor (unknown origin). Put shortly: as §2

Assay [11] deals with Muscarinic acetylcholine receptor M3 (Homo sapiens, UniProt P20309). Put plainly: Displacement of [3H] NMS from muscarinic M3 receptor (unknown origin). The essentials: as §2
Muscarinic acetylcholine receptor M3, sequence (P20309 whole entry): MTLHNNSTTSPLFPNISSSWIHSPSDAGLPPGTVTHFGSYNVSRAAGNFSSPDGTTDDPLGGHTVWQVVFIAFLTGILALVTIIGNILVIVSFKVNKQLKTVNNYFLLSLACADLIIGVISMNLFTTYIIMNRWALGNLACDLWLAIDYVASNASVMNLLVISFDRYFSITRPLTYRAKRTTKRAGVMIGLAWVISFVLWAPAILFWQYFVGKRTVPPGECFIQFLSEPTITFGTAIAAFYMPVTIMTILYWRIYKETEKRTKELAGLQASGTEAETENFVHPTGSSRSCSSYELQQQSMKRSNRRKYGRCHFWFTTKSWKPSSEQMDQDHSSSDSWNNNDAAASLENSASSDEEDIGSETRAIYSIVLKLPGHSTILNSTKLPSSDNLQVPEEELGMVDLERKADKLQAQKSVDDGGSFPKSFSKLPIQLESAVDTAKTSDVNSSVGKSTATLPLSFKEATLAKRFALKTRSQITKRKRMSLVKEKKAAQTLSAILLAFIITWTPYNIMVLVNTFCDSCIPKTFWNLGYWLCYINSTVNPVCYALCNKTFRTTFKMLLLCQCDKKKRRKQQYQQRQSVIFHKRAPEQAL
For assay [12], the target named is 5-hydroxytryptamine receptor 2A (Homo sapiens, UniProt P28223). The assay can be described thus: Displacement of [3H] Ketanserin from 5HT2A receptor (unknown origin).
5-hydroxytryptamine receptor 2A, sequence (P28223 whole entry): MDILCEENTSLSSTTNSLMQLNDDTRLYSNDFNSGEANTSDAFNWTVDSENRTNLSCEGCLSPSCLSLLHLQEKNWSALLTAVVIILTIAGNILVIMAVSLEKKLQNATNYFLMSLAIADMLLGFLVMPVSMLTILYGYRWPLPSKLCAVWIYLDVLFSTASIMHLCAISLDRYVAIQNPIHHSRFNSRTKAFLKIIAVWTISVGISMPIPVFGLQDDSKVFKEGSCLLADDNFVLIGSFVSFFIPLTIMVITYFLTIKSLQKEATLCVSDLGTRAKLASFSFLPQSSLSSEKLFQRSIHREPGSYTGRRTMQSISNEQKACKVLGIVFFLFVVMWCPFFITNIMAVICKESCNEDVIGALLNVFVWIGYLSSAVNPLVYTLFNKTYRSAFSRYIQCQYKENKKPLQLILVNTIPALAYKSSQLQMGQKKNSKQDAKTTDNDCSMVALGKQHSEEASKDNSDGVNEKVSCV
In assay [13] the target is T1, D(4) dopamine receptor. Put plainly: Agonist activity at human D4 receptor expressed in HEK293T cells co-expressing G-alphaqi assessed as accumulation of inositol monophosphate using d2-labelled IP1 conjugate incubated for 90 mins by HTRF assay. Type of assay: functional, cell-based. Background: TR-FRET usually uses a lanthanide donor and a delayed reading to cut background.

Assay [14] addresses T1, D(4) dopamine receptor. Type of assay: cell-based, HEK293.
Assay [15] has as its target T4, Alpha-1A adrenergic receptor (Homo sapiens) (UniProt P35348).
T4 sequence (whole entry): T2 sequence (P35348 whole entry)
The assay can be described thus: Antagonist activity at human alpha1A adrenergic receptor expressed in HEK293T cells assessed as accumulation of inositol monophosphate using d2-labelled IP1 conjugate incubated for 60 mins by HTRF assay. The assay is classed as functional, cell-based.

The source made the active and inactive calls. The rule behind the calls is not given here.

D(1B) dopamine receptor, sequence (P21918 whole entry): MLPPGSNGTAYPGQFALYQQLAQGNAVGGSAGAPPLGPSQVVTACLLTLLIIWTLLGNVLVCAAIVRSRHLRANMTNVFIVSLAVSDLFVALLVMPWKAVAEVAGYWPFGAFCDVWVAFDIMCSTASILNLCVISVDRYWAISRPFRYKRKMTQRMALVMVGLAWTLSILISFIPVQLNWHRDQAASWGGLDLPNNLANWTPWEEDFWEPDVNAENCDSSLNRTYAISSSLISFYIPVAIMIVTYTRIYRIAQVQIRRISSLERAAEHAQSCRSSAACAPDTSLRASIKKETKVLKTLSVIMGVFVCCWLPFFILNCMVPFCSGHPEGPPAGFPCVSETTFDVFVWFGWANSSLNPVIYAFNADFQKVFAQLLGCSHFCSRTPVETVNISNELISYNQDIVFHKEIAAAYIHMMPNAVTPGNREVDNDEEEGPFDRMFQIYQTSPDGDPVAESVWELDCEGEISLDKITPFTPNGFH
Kappa-type opioid receptor, sequence (P41145 whole entry): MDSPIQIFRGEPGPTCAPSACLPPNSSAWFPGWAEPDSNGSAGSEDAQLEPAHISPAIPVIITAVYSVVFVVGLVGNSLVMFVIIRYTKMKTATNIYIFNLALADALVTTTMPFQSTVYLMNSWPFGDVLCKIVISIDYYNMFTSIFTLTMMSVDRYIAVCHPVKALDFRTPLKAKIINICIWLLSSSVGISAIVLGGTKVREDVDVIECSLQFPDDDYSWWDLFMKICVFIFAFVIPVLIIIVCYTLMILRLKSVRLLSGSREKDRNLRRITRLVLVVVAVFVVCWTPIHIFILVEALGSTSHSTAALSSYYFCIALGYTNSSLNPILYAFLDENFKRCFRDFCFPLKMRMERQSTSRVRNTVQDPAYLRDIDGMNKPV
D(2) dopamine receptor, sequence (P14416 whole entry): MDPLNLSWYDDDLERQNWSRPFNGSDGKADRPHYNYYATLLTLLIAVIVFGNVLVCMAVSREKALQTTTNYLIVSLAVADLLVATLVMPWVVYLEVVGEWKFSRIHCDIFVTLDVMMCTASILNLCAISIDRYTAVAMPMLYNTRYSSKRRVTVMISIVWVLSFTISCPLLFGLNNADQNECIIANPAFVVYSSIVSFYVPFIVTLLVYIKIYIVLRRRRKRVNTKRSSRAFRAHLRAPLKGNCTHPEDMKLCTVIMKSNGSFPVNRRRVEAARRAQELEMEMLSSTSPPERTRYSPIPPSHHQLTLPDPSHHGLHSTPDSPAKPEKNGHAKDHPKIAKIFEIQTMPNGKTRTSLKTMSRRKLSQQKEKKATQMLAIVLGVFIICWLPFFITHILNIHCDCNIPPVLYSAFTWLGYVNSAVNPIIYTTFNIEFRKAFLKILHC

`COc1ccccc1N1CCN(CCCNC(=O)NN(Cc2ccc(F)cc2)c2ccccc2)CC1`: the Ki (usually the dissociation constant of the complex between target and ligand, obtained from inhibition or displacement) on D(2) dopamine receptor was determined as 110 nM; at D(3) dopamine receptor, 310 nM; on D(4) dopamine receptor [1] it was 0.55 nM; on D(1A) dopamine receptor, 360 nM; on D(1B) dopamine receptor, 1000 nM; in [5] it was 1.6 nM. Further, the Ki in assay [6] was more than 50000 nM; in assay [7], 4500 nM; in assay [8] it was 19000 nM; in assay [9], 4300 nM; on Mu-type opioid receptor it was 2300 nM; in assay [10], 15000 nM. The values for the Ki in assay [11] and in assay [12] were 37000 nM and 130 nM, respectively. In addition, the Ratio Ki in the assay listed under Homo sapiens [2] worked out at 250; in the assay filed under Homo sapiens [3] it was 200; in the assay listed under Homo sapiens [4], 560. For the same compound, the EC50 (usually the concentration at which the effect is half-maximal) amounted to 41 nM at D(4) dopamine receptor [13] and 500 nM at D(4) dopamine receptor [14]. The result in assay [15] was inactive.
